Assay results taken from ChEMBL document CHEMBL1129731, “The chemistry of pseudomonic acid. 17. Dual-action C-1 oxazole derivatives of pseudomonic acid having an extended spectrum of antibacterial activity” (J Med Chem, 1996).
≈ marks a conversion by molar mass, not a printed value.

What was measured:
Bacteroides fragilis = assay: compound was tested for antibacterial activity Bacteroides fragilis NCTC 10581.; type: functional
Enterobacter cloacae = assay: compound was tested for antibacterial activity against Ent. cloacae N1.; type: functional
Escherichia coli [1] = assay: compound was tested for antibacterial activity against Escherichia coli DC0.; type: functional
Escherichia coli [2] = assay: compound was tested for antibacterial activity against Escherichia coli DC2.; type: functional
How it was run: (§1)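 Broth microdilution in Mueller–Hinton broth; overnight broth cultures added to final 5 × 10^5 cfu/mL; incubated 37 °C, 18 h. MIC (µg/mL) taken as lowest concentration inhibiting growth.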

Enterococcus faecalis = assay: compound was tested for antibacterial activity against Ent. faecalis I; type: functional; how it was run: as §1
Haemophilus influenzae = assay: compound was tested for antibacterial activity against Haemophilus influenzae Q1.; type: functional
How it was run: (§2)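 Broth microdilution in Mueller–Hinton broth supplemented (final) with 5% heat-inactivated horse serum, 0.02 mg/mL hematin and 0.08 mg/mL NAD; inoculum 5 × 10^5 cfu/mL from overnight broth cultures; 37 °C for 18 h; MIC (µg/mL) read as lowest concentration inhibiting growth.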

Isoleucine--tRNA ligase [3] = biological target: T1, Isoleucine--tRNA ligase (Staphylococcus aureus, UniProt P41972); assay: Inhibitory activity against isoleucyl-tRNA synthetase (IRS) of Staphylococcus aureus; type: functional
T1 sequence (P41972 whole entry): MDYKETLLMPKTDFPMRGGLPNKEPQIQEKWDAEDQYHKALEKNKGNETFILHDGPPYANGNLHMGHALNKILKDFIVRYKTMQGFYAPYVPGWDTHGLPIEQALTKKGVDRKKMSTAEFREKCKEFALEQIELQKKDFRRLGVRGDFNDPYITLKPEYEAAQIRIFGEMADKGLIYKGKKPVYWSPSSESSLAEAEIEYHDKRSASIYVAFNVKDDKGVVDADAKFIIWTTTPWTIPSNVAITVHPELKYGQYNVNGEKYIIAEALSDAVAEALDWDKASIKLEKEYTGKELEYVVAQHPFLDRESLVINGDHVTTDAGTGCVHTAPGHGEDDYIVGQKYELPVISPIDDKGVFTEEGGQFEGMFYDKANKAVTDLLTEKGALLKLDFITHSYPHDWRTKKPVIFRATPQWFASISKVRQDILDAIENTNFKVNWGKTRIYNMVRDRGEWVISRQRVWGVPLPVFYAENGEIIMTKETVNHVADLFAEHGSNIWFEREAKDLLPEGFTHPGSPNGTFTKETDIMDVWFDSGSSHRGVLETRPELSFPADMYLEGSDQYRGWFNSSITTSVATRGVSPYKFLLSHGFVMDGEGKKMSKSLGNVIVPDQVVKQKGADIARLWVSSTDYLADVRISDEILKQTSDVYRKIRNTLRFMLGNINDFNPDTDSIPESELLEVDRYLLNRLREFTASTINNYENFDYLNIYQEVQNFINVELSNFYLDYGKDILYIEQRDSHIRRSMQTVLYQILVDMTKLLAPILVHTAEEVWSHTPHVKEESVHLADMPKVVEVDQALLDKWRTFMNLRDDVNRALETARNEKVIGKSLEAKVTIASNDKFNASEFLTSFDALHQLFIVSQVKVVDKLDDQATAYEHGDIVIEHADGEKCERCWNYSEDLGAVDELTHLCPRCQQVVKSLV

Klebsiella pneumoniae = assay: compound was tested for antibacterial activity against Klebsiella pneumoniae E70.; type: functional; how it was run: as §1
Moraxella catarrhalis = assay: compound was tested for antibacterial activity against Moraxella catarrhalis 1502.; type: functional; how it was run: as §2
Proteus mirabilis = assay: compound was tested for antibacterial activity against Pr. mirabilis C889.; type: functional; how it was run: as §1
Pseudomonas aeruginosa = assay: compound was tested for antibacterial activity against Pseudomonas aeruginosa K799 wt.; type: functional; how it was run: as §1
[4] = system: Staphylococcus epidermidis; assay: compound was tested for antibacterial activity aagainst Staphylococcus epidermidis PHLN 20.; type: functional; how it was run: as §1
Streptococcus pneumoniae = assay: compound was tested for antibacterial activity against Strep. pneumoniae 1761.; type: functional; how it was run: as §2
Staphylococcus aureus [5] = assay: compound was tested for antibacterial activity against Staphylococcus aureus F 89.; type: functional; how it was run: as §1
Staphylococcus aureus [6] = assay: compound was tested for antibacterial activity against Staphylococcus aureus NCTC 6571.; type: functional; how it was run: as §1
Streptococcus pyogenes = assay: compound was tested for antibacterial activity against Streptococcus pyogenes CN10.; type: functional; how it was run: as §2
Staphylococcus aureus [7] = assay: compound was tested for antibacterial activity against Staphylococcus aureus C 37.; type: functional
Mus musculus [8] = assay: Total […] dose against Staphylococcus aureus after sc administration (1+5 hr post infection) to mouse; conditions: in vivo
Isoleucine--tRNA ligase [9] = biological target: T1, Isoleucine--tRNA ligase; assay: compound was tested for inhibitory activity of isoleucyl-tRNA synthetase (IRS).; type: functional
[10] = Pharmacokinetic parameter Cmax was determined in blood level in mouse after oral administration.; type: ADME, organism-based; parameters: route oral
How it was run: (§3)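 CD1 male mice (18–22 g), nonfasted, groups of five; 50 mg/kg in 0.2 mL, dissolved in 10% ethanol then diluted 1:9 with 1% HPMC in water (po) or PBS pH 7.3 (sc). Blood sampled 5–240 min; levels by Bacillus subtilis agar bioassay (pH 7.0, 30 °C overnight) against standards in heparinized mouse blood.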

Mus musculus [11] = assay: Pharmacokinetic parameter Cmax was determined in blood level in mouse after subcutaneous administration.; type: ADME, organism-based; parameters: route subcutaneous; conditions: in vivo, sc; how it was run: as §3
Mus musculus [12] = assay: Pharmacokinetic parameter AUC was determined in blood level in mouse after oral administration.; type: ADME, organism-based; conditions: in vivo; how it was run: as §3
Mus musculus [13] = assay: Pharmacokinetic parameter AUC was determined in blood level in mouse after subcutaneous administration.; type: ADME, organism-based; conditions: in vivo, sc; how it was run: as §3
Mus musculus [14] = assay: Total […] dose against Staphylococcus aureus after […] administration (1+5 hr post infection) to mouse; type: organism-based; conditions: in vivo, po
How it was run: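 CD1 male mice, groups of five, infected ip with S. aureus Smith, 1.3 × 10^10 cfu (po groups) or 5 × 10^9 cfu (sc groups); dosed po or sc at 1 + 5 h postinfection, 0.2 mL/mouse. CD50 = total dose protecting 50% of mice from death, scored day 2 postinfection.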

[15] = Pharmacokinetic parameter Tmax was determined in blood level in mouse after oral administration.; type: ADME, organism-based; how it was run: as §3
[16] = Pharmacokinetic parameter Tmax was determined in blood level in mouse after subcutaneous administration.; type: ADME, organism-based; conditions: sc; how it was run: as §3

## C/C(=C\c1ncc(-c2csc([N+](=O)[O-])c2)o1)C[C@@H]1OC[C@H](C[C@@H]2O[C@H]2[C@@H](C)[C@H](C)O)[C@@H](O)[C@H]1O
Bacteroides fragilis
  MIC: 16 µg/mL (≈ 32.4 µM)
Enterobacter cloacae
  MIC: 16 µg/mL (≈ 32.4 µM)
Escherichia coli [1]
  MIC: 32 µg/mL (≈ 64.7 µM)
Escherichia coli [2]
  MIC: < 0.06 µg/mL
Enterococcus faecalis
  MIC: 32 µg/mL (≈ 64.7 µM)
Haemophilus influenzae
  MIC: < 0.06 µg/mL
Isoleucine--tRNA ligase [3]
  IC50: 4.45 nM
Klebsiella pneumoniae
  MIC: 64 µg/mL (≈ 129 µM)
Moraxella catarrhalis
  MIC: 0.125 µg/mL (≈ 0.253 µM)
Proteus mirabilis
  MIC: 64 µg/mL (≈ 129 µM)
Pseudomonas aeruginosa
  MIC: > 64 µg/mL
[4]
  MIC: 0.125 µg/mL (≈ 0.253 µM)
Streptococcus pneumoniae
  MIC: < 0.06 µg/mL
Staphylococcus aureus [5]
  MIC: 64 µg/mL (≈ 129 µM)
Staphylococcus aureus [6]
  MIC: 0.125 µg/mL (≈ 0.253 µM)
Streptococcus pyogenes
  MIC: < 0.06 µg/mL
Staphylococcus aureus [7]
  MIC: 32 µg/mL (≈ 64.7 µM)

## C/C(=C\c1ncc(-c2cc([N+](=O)[O-])cs2)o1)C[C@@H]1OC[C@H](C[C@@H]2O[C@H]2[C@@H](C)[C@H](C)O)[C@@H](O)[C@H]1O
Bacteroides fragilis
  MIC: > 64 µg/mL
Enterobacter cloacae
  MIC: 16 µg/mL (≈ 32.4 µM)
Escherichia coli [1]
  MIC: 32 µg/mL (≈ 64.7 µM)
Escherichia coli [2]
  MIC: < 0.06 µg/mL
Enterococcus faecalis
  MIC: 32 µg/mL (≈ 64.7 µM)
Haemophilus influenzae
  MIC: < 0.06 µg/mL
Isoleucine--tRNA ligase [3]
  IC50: 6.87 nM
Klebsiella pneumoniae
  MIC: 32 µg/mL (≈ 64.7 µM)
Moraxella catarrhalis
  MIC: < 0.06 µg/mL
Proteus mirabilis
  MIC: 64 µg/mL (≈ 129 µM)
Pseudomonas aeruginosa
  MIC: > 64 µg/mL
[4]
  MIC: < 0.06 µg/mL
Streptococcus pneumoniae
  MIC: < 0.06 µg/mL
Staphylococcus aureus [5]
  MIC: > 64 µg/mL
Staphylococcus aureus [6]
  MIC: < 0.06 µg/mL
Streptococcus pyogenes
  MIC: < 0.06 µg/mL
Staphylococcus aureus [7]
  MIC: 32 µg/mL (≈ 64.7 µM)

## CN[C@H](CC(C)C)C(=O)N[C@H]1C(=O)N[C@@H](CC(N)=O)C(=O)N[C@H]2C(=O)N[C@H]3C(=O)N[C@H](C(=O)N[C@H](C(=O)O)c4cc(O)cc(O)c4-c4cc3ccc4O)[C@H](O)c3ccc(c(Cl)c3)Oc3cc2cc(c3O[C@@H]2O[C@H](CO)[C@@H](O)[C@H](O)[C@H]2O[C@H]2C[C@](C)(N)[C@H](O)[C@H](C)O2)Oc2ccc(cc2Cl)[C@H]1O [VANCOMYCIN]
Mus musculus [8]
  CD50: 3.8 mg/kg

## C/C(=C\c1ncc(-c2ccc([N+](=O)[O-])o2)o1)C[C@@H]1OC[C@H](C[C@@H]2O[C@H]2[C@@H](C)[C@H](C)O)[C@@H](O)[C@H]1O
Bacteroides fragilis
  MIC: 2 µg/mL (≈ 4.18 µM)
Enterobacter cloacae
  MIC: 4 µg/mL (≈ 8.36 µM)
Escherichia coli [1]
  MIC: 16 µg/mL (≈ 33.4 µM)
Escherichia coli [2]
  MIC: < 0.06 µg/mL
Enterococcus faecalis
  MIC: 16 µg/mL (≈ 33.4 µM)
Haemophilus influenzae
  MIC: < 0.06 µg/mL
Isoleucine--tRNA ligase [9]
  IC50: 400 µg/mL (≈ 836 µM)
Klebsiella pneumoniae
  MIC: > 64 µg/mL
Moraxella catarrhalis
  MIC: < 0.06 µg/mL
[10]
  Cmax: 28700 ng/mL
Mus musculus [11]
  Cmax: 30500 ng/mL
Mus musculus [12]
  AUC: 1734 ug m-1 min-1
Mus musculus [13]
  AUC: 2407 ug m-1 min-1
Mus musculus [14]
  CD50: 3.2 mg/kg
[15]
  Tmax: 15 min
Proteus mirabilis
  MIC: > 64 µg/mL
Pseudomonas aeruginosa
  MIC: > 64 µg/mL
[4]
  MIC: < 0.06 µg/mL
Streptococcus pneumoniae
  MIC: < 0.06 µg/mL
Staphylococcus aureus [5]
  MIC: 4 µg/mL (≈ 8.36 µM)
Staphylococcus aureus [6]
  MIC: < 0.06 µg/mL
Streptococcus pyogenes
  MIC: < 0.06 µg/mL
Staphylococcus aureus [7]
  MIC: 4 µg/mL (≈ 8.36 µM)
[16]
  Tmax: 5 min
Mus musculus [8]
  CD50: 1.2 mg/kg
